ChEMBL document CHEMBL1148788 (J Med Chem, 2007)
Where “and” joins values, the source holds several entries; their conditions need not be identical. Equal entries are not always repeated. Calls of active or inactive are those of the source. The rule behind the calls is not given here.

What was measured:
[1] = Displacement of [3H]methyllycaconitine from chimeric alpha-7nAChR D197A mutant/5HT3A receptor in tsA201 cells; assay type: cell-based, Homo sapiens
In short: (§1)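 tsA-201 cells transiently transfected with 4 µg WT or mutant α7/5-HT3A chimera and assayed 2 days later. Membranes washed twice at 50000g in 50 mM Tris-HCl pH 7.2. Incubated with 0.5 nM [3H]MLA and compound for 2.5 h at room temperature with shaking; nonspecific binding with 5 mM (S)-nicotine. PEI-soaked GF/C filtration, scintillation counting. Ki derived; duplicate, 3–7 experiments.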

tsA201 [2] = test: Displacement of [3H]methyllycaconitine from chimeric alpha-7nAChR W55A/Y195A mutant /5HT3A receptor in tsA201 cells; assay type: cell-based; details: Homo sapiens; in short: as §1
[3] = Displacement of [3H]methyllycaconitine from chimeric alpha-7nAChR K145R mutant /5HT3A receptor in tsA201 cells; assay type: cell-based, Homo sapiens; in short: as §1
[4] = Antagonist activity at human alpha7nAChR Y93A mutant co-expressed with human Ric3 in tsA201 cells by FMP assay; assay type: functional, cell-based
[5] = Antagonist activity at human alpha7 nAChR W149Y mutant co-expressed with human Ric3 in tsA201 cells by FMP assay; assay type: functional, cell-based
[6] = Antagonist activity at human alpha-7 nAChR Y188A mutant coexpressed with human Ric3 in tsA201 cells by FMP assay; assay type: functional, cell-based
[7] = Antagonist activity at human alpha-7 nAChR Y195A mutant coexpressed with human Ric3 in tsA201 cells by FMP assay; assay type: functional, cell-based
[8] = target: Neuronal acetylcholine receptor; alpha4/beta2 (Rattus norvegicus, UniProt P09483+P12390); test: Displacement of [3H]epibatidine from rat recombinant alpha-4-beta-2 nAChR in HEK293 cell line; assay type: cell-based
[9] = target: T1, Neuronal acetylcholine receptor; alpha3/beta4 (Rattus norvegicus, UniProt P04757+P12392); test: Displacement of [3H]epibatidine from recombinant rat alpha-3-beta-4 nAChr in HEK293 cell line; assay type: cell-based
[10] = target: Neuronal acetylcholine receptor; alpha4/beta4 (Rattus norvegicus, UniProt P09483+P12392); test: Displacement of [3H]epibatidine from recombinant rat alpha-4-beta-4 nAChr in HEK293 cell line; assay type: cell-based
[11] = target: T2, Neuronal acetylcholine receptor subunit alpha-7 (Homo sapiens, UniProt P36544); test: Displacement of [3H]methyllycaconitine from human alpha-7 in tsA201 cells coexpressed with 5HT3A receptor; assay type: cell-based
Target sequence in this assay (P36544 whole entry): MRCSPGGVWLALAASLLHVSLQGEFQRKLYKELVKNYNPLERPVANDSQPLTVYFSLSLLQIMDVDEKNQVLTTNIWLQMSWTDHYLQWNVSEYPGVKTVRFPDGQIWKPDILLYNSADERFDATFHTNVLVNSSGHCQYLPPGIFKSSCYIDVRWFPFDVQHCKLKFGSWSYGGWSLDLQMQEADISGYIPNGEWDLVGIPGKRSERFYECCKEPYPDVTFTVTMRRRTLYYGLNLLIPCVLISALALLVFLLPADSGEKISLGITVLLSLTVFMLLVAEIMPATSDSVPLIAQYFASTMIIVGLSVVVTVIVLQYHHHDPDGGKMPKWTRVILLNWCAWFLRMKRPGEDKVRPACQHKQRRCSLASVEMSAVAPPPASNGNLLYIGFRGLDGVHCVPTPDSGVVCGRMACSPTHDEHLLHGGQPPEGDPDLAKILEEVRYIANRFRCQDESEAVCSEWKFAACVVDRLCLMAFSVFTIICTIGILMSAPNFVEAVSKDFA

[12] = target: T2, Neuronal acetylcholine receptor subunit alpha-7; test: Displacement of [3H]methyllycaconitine from alpha7 nAChR in tsA201 cells co-expressed with Ric3; assay type: cell-based
Target sequence in this assay (P36544 whole entry): as above

[13] = target: T3, 5-hydroxytryptamine receptor 3A (Homo sapiens, UniProt P46098); test: Displacement of [3H]GR65630 from human 5HT3A receptor in HEK293 cells; assay type: cell-based
T3 sequence (P46098 whole entry): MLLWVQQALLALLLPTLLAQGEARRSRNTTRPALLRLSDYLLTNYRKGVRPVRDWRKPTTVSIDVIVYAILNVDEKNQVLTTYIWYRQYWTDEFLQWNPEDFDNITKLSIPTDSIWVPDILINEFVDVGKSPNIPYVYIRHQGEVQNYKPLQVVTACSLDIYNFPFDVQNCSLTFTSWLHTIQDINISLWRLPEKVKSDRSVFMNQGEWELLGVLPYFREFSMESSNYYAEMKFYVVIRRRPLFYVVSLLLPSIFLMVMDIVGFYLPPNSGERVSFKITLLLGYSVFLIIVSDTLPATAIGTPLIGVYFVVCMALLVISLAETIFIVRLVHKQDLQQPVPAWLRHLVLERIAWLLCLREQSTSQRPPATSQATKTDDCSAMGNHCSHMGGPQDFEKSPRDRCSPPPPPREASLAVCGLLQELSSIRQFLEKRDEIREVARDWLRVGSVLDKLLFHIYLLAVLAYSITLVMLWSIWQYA

[14] = target: T2, Neuronal acetylcholine receptor subunit alpha-7; test: Antagonist activity at human alpha-7 nAChR in tsA201 cells coexpressed with Ric3 by FMP assay; assay type: functional, cell-based
Target sequence in this assay (P36544 whole entry): as the sequence (P36544 whole entry) above

[15] = target: T1, Neuronal acetylcholine receptor; alpha3/beta4; test: Antagonist activity at rat alpha3beta4 nAChR expressed in HEK293 cells by FMP assay; assay type: functional, cell-based, Homo sapiens; details: read-out: IC50
[16] = target: T3, 5-hydroxytryptamine receptor 3A; test: Antagonist activity at human 5HT3A receptor expressed in HEK293 cells by FMP assay; assay type: functional, cell-based; details: read-out: IC50
cells = assay type: functional, cell-based; details: Homo sapiens, HEK293
[17] = target: T4, Glycine receptor subunit alpha-1 (Homo sapiens, UniProt P23415); test: Antagonist activity at human glycine alpha-1 receptor in HEK293 cells by FMP assay; assay type: functional, cell-based
T4 sequence (P23415 whole entry): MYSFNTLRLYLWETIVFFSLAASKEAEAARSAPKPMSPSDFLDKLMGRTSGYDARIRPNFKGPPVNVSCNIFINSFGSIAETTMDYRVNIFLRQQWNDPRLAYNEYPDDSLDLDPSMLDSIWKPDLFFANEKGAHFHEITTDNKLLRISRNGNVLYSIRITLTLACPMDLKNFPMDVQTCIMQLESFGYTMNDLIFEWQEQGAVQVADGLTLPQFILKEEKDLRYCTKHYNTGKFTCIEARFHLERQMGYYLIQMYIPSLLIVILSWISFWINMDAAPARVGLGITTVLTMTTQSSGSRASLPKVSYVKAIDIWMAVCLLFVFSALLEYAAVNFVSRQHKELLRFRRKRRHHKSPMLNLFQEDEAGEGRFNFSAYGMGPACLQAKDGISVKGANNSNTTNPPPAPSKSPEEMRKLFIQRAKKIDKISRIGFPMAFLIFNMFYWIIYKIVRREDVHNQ

[18] = target: T2, Neuronal acetylcholine receptor subunit alpha-7; test: Displacement of [3H]methyllycaconitine from chimeric alpha7nAChR/5HT3A in tsA201 cells; assay type: cell-based
Target sequence in this assay (P36544 23-502 limits assumed): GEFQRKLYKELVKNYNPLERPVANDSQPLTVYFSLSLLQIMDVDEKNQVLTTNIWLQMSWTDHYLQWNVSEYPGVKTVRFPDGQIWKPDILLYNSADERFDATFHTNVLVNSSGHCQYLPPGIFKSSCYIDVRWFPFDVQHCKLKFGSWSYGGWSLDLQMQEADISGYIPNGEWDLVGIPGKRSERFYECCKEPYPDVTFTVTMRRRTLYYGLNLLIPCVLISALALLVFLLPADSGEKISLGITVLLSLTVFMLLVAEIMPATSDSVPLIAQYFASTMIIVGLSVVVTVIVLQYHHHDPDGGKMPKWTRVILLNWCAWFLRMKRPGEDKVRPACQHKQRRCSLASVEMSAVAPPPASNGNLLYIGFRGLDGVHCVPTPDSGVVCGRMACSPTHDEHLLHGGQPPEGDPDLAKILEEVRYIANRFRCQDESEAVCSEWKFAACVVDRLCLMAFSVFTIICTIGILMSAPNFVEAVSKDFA

[19] = Displacement of [3H]methyllycaconitine from chimeric alpha-7nAChR W55A mutant /5HT3A receptor in tsA201 cells; assay type: cell-based, Homo sapiens; in short: as §1
[20] = Displacement of [3H]methyllycaconitine from chimeric alpha7nAChR W55Y mutant/5HT3A receptor in tsA201 cells; assay type: cell-based, Homo sapiens; in short: as §1
[21] = Displacement of [3H]methyllycaconitine from chimeric alpha7nAChR R79A mutant/5HT3A receptor R79A mutant in tsA201 cells; assay type: cell-based, Homo sapiens; in short: as §1
tsA201 [22] = test: Displacement of [3H]methyllycaconitine from chimeric alpha-7nAChR Y93A mutant/5HT3A receptor in tsA201 cells; assay type: cell-based; details: Homo sapiens; in short: as §1
[23] = Displacement of [3H]methyllycaconitine from chimeric alpha-7nAChR N107A mutant/5HT3A receptor in tsA201 cells; assay type: cell-based, Homo sapiens; in short: as §1
[24] = Displacement of [3H]methyllycaconitine from chimeric alpha7nAChR K145A mutant/5HT3A receptor in tsA201 cells; assay type: cell-based, Homo sapiens; in short: as §1
[25] = Displacement of [3H]methyllycaconitine from chimeric alpha-7nAChR S148A mutant /5HT3A receptor in tsA201 cells; assay type: cell-based, Homo sapiens; in short: as §1
tsA201 [26] = test: Displacement of [3H]methyllycaconitine from chimeric alpha-7nAChR W149A mutant/5HT3A receptor in tsA201 cells; assay type: cell-based; details: Homo sapiens; in short: as §1
tsA201 [27] = test: Displacement of [3H]methyllycaconitine from chimeric alpha-7nAChR W149Y mutant/5HT3A receptor W149Y mutant in tsA201 cells; assay type: cell-based; details: Homo sapiens; in short: as §1
[28] = Displacement of [3H]methyllycaconitine from chimeric alpha-7nAChR S150A mutant/5HT3A receptor in tsA201 cells; assay type: cell-based, Homo sapiens; in short: as §1
[29] = Displacement of [3H]methyllycaconitine from chimeric alpha-7nAChR Y168A mutant/5HT3A receptor in tsA201 cells; assay type: cell-based, Homo sapiens; in short: as §1
tsA201 [30] = test: Displacement of [3H]methyllycaconitine from chimeric alpha-7nAChR Y188A mutant/5-HT3A receptor in tsA201 cells; assay type: cell-based; details: Homo sapiens; in short: as §1
[31] = Displacement of [3H]methyllycaconitine from chimeric alpha7nAChR Y195A mutant/5HT3A receptor in tsA201 cells; assay type: cell-based, Homo sapiens; in short: as §1
[32] = Displacement of [3H]methyllycaconitine from chimeric alpha-7nAChR Y195F mutant/5HT3A receptor in tsA201 cells; assay type: cell-based, Homo sapiens; in short: as §1
[33] = target: T2, Neuronal acetylcholine receptor subunit alpha-7
Target sequence in this assay (P36544 whole entry): as the sequence (P36544 whole entry) above

T1 sequence (P04757 whole entry): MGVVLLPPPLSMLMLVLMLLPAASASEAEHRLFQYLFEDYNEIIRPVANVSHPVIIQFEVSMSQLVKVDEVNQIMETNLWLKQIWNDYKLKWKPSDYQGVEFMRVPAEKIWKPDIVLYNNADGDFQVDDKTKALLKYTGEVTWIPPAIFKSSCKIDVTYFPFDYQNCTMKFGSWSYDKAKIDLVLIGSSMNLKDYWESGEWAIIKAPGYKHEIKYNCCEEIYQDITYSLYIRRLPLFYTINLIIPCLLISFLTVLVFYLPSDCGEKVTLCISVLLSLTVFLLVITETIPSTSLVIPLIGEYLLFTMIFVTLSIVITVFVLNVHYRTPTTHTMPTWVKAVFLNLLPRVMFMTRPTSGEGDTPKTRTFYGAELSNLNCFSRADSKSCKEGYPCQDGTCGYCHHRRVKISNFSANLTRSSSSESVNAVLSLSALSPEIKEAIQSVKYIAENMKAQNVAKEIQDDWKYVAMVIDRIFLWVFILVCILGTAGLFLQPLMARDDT
T1 sequence (P12392 whole entry): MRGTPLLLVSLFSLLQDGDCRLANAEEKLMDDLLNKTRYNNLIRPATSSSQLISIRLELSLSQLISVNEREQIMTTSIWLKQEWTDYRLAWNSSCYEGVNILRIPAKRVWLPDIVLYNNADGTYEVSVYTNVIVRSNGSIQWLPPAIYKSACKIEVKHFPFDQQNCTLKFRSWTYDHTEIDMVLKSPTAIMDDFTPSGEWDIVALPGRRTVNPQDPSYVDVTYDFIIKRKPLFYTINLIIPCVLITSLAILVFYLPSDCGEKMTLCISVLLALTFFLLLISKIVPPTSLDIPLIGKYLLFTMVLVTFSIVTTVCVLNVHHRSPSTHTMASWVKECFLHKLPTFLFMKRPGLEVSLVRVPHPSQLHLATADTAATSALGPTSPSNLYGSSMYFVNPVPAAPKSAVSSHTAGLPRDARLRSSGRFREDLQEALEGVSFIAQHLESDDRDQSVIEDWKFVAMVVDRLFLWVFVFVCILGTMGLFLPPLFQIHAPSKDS
Sequence of Neuronal acetylcholine receptor; alpha4/beta2 (P09483 whole entry): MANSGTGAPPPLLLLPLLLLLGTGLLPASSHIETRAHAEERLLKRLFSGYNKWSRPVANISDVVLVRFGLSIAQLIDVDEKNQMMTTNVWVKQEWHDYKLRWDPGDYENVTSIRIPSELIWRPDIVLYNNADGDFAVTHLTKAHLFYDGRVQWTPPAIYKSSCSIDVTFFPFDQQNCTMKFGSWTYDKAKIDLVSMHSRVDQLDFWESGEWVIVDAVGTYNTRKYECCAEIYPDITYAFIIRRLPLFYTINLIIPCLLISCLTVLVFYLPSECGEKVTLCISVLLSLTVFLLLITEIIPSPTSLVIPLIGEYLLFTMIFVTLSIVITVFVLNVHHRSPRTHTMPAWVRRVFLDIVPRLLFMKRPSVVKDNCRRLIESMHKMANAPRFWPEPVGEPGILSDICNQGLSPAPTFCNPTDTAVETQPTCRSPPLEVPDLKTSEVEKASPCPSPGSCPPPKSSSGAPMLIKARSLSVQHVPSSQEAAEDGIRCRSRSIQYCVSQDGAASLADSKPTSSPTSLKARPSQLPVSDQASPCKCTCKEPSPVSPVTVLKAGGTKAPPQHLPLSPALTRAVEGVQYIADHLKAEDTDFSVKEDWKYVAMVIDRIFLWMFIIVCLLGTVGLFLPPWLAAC
Sequence of Neuronal acetylcholine receptor; alpha4/beta2 (P12390 whole entry): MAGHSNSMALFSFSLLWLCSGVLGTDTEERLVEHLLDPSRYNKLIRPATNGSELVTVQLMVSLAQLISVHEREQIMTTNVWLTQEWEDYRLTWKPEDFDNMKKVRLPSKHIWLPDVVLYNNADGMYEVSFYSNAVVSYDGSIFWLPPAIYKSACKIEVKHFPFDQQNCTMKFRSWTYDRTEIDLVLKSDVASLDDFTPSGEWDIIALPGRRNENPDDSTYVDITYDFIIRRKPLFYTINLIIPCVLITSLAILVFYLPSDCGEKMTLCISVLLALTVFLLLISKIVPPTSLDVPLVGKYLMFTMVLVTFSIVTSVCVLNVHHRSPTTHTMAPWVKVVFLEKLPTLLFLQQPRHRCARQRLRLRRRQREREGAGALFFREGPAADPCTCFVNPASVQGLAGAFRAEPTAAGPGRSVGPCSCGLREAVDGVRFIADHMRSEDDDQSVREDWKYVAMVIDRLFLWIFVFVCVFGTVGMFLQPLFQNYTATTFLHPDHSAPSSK
Sequence of Neuronal acetylcholine receptor; alpha4/beta4 (P09483 whole entry): as the sequence (P09483 whole entry) above
Sequence of Neuronal acetylcholine receptor; alpha4/beta4 (P12392 whole entry): as the sequence (P12392 whole entry) above

SMILES: C[N+]12CC[C@@H]3[C@@H]4/C(=C\N5c6ccccc6[C@@]67CC[N+]8(C)CC9=CCO[C@H]([C@@H]([C@H]56)[C@H]9C[C@@H]78)N4c4ccccc4)[C@@H](C[C@@H]31)/C(=C\CO)C2.[I-].[I-] (stereo partly drawn)
- Ki [1]: 2.2 µM
- pKi [1]: 5.66
- Activity (tsA201 [2]): inactive
- Ki [3]: 0.74 µM
- pKi [3]: 6.13
- IC50 ([4]; read-out: IC50): 6.6 µM
- IC50 ([4]; read-out: pIC50 (converted)): 6.61 µM
- IC50 ([5]; read-out: IC50): 8.9 µM
- IC50 ([5]; read-out: pIC50 (converted)): 8.91 µM
- IC50 ([6]; read-out: IC50): 4.7 µM
- IC50 ([6]; read-out: pIC50 (converted)): 4.68 µM
- IC50 ([7]; read-out: IC50): 7.1 µM
- IC50 ([7]; read-out: pIC50 (converted)): 7.08 µM
- pKi ([8]; hek293): < 4
- Ki ([8]; read-out: Ki): > 100 µM
- Ki [9]: 30 µM
- Ki [10]: > 100 µM
- pKi ([10]; hek293): < 4
- Ki ([11]; read-out: Ki): 0.98 µM
- Ki ([11]; read-out: pKi (converted)): 1 µM
- Ki ([12]; read-out: Ki): 0.62 µM
- Ki ([12]; read-out: pKi (converted)): 0.631 µM
- Ki [13]: 5.9 µM
- IC50 ([14]; read-out: IC50): 2.1 µM
- IC50 ([14]; read-out: pIC50 (converted)): 2.09 µM
- IC50 [15]: 30 µM
- IC50 [16]: 4.2 µM
- IC50 (cells; read-out: IC50): > 100 µM
- IC50 (cells; read-out: pIC50 (converted)): > 100 µM
- IC50 [17]: > 100 µM
- pIC50 ([17]; hek293): < 4
- Ki [18]: 0.97 µM
- pKi [18]: 6.01
- Ki [19]: 3.1 µM
- pKi [19]: 5.51
- Ki [20]: 0.69 µM
- pKi [20]: 6.16
- Ki [21]: 1.4 µM
- pKi [21]: 5.86
- Activity (tsA201 [22]): inactive
- Ki [23]: 1.3 µM
- pKi [23]: 5.87
- Ki [24]: 0.89 µM
- pKi [24]: 6.05
- Ki [25]: 1 µM
- pKi [25]: 5.98
- Activity (tsA201 [26]): inactive
- Activity (tsA201 [27]): inactive
- Ki [28]: 0.72 µM
- pKi [28]: 6.14
- Ki [29]: 1.3 µM
- pKi [29]: 5.89
- Activity (tsA201 [30]): inactive
- Ki [31]: 6.2 µM
- pKi [31]: 5.21
- Ki [32]: 1.3 µM
- pKi [32]: 5.9
- IC50 [33]: 1.4 µM and 1.38 µM
